Assay [1] has as its system T47D. Briefly: Effect on cellular respiration in human T47D cells assessed as increase in state 4 respiration at 0.3 to 3 uM by cell-based reporter assay. The assay is classed as functional. The method, boiled down:
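Respiring T47D cells given oligomycin (1 μM) to set state 4 respiration, then compound or FCCP added at 0.3, 1 and 3 μM. Reported as Respiration Index = OCR (oligomycin + compound) / OCR (oligomycin).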
Background: In a reporter assay the amount or activity of a reporter protein is the signal.

Assay [2] relates to PC-3. Briefly: Antiproliferative activity against human PC3 cells after 48 hrs. The following applies: PC-3, 48 h. The assay is classed as functional, cell-based. The method, boiled down:
(§1)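 Tumor cells (T47D or PC-3, from ATCC) exposed 48 h to compounds at 0.31 to 20 μM, from DMSO stocks with final DMSO under 0.5%. EC50 and 95% CI derived from one experiment run in triplicate. Maximum inhibition set at 50% for T47D and 40% for PC-3.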

The target of assay [3] is T1, Hypoxia inducible factors; HIF-1-alpha, HIF-2-alpha (Homo sapiens, UniProt Q16665+Q99814). Briefly: Inhibition of hypoxia-induced HIF1 activation in human T47D cells expressing pGL3 construct after 16 hrs by cell-based luciferase reporter assay. The method, boiled down: (§2)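 T47D cells carrying an HIF-1 luciferase reporter, induced for 16 h either by hypoxia (1% O2) or by 10 μM 1,10-phenanthroline, with compounds over 0.31 to 20 μM. IC50 and 95% CI taken from one representative of two independent experiments, each run in triplicate.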

For assay [4], the system named is T47D. Briefly: Effect on cellular respiration in human T47D cells assessed as decrease in oxygen consumption at 10 uM by cell-based reporter assay. The assay is classed as functional. The gist of the method: (§3)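 Oxygen consumption of T47D cells measured with compound at 0.3, 1, 3 and 10 μM. Reported as Relative Respiration Rate = 100 × (OCR compound / OCR untreated control) − 100. FCCP included as reference uncoupler. Mean + SD from three independent experiments.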

For assay [5], the system named is T47D. Briefly: Effect on cellular respiration in human T47D cells assessed as oxygen consumption at 0.3 uM by cell-based reporter assay. The assay is classed as functional. The gist of the method: as §3
Assay [6] concerns T47D. Briefly: Antiproliferative activity against human T47D cells after 48 hrs. The assay is classed as functional, cell-based. The gist of the method:
as §1

The subject of assay [7] is T47D. Briefly: Inhibition of hypoxia-induced VEGF protein secretion in human T47D cells after 16 hrs by ELISA. The assay is classed as functional, cell-based. The method, boiled down:
(§4)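 T47D cells held under hypoxia (1% O2, 16 h) with compound at 3 or 10 μM. VEGF in conditioned medium measured by ELISA and normalized to cellular protein. Normoxic and hypoxic medium controls included. Mean + SD from one experiment run in triplicate.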
A general note: ELISA stands for enzyme-linked immunosorbent assay.

Assay [8] concerns the target T1, Hypoxia inducible factors; HIF-1-alpha, HIF-2-alpha. Briefly: Inhibition of 1,10-phenanthrolin-induced HIF1 activation in human T47D cells expressing pGL3 construct after 16 hrs by cell-based luciferase reporter assay. The method, boiled down:
as §2

Assay [9] deals with T47D. Briefly: Effect on cellular respiration in human T47D cells assessed as decrease in oxygen consumption at 0.3 to 10 uM by cell-based reporter assay in presence of F0F1ATPase 1 uM inhibitor oligomycin. The assay is classed as functional.
Assay [10] has as its system T47D. Briefly: Cytostatic effect against human T47D cells assessed as cell growth inhibition at 20 uM after 48 hrs. The assay is classed as functional. Also noted: scale not given: the % may be the effect or the level left.
For assay [11], the system named is PC-3. Briefly: Antiproliferative activity against human PC3 cells assessed as cell viability at 20 uM. The assay is classed as functional. The conditions noted are these: read-out: Activity.
Assay [12] relates to T47D. Briefly: Inhibition of hypoxia-induced VEGF protein secretion in human T47D cells at 3 uM after 16 hrs by ELISA. The assay is classed as functional. The gist of the method: as §4
Assay [13] concerns T47D. Briefly: Inhibition of hypoxia-induced VEGF protein secretion in human T47D cells upto 10 uM after 16 hrs by ELISA. The assay is classed as functional. The method, boiled down: as §4

The source made the active and inactive calls. No cut-off for these calls is given here.

For orientation: IC50 means the point on the concentration scale where inhibition reaches its midpoint.

Take `CCCC[C@H](O)c1cc(=O)oc2c(C(=O)[C@@H](C)CC)c(OC)c(CC=C(C)C)c(OC)c12`: the Activity entry was “Non-toxic” in the assay with T47D [1] and 91% in the assay on T47D [10]. Moreover, the IC50 is 6.41 µM in the assay with PC-3 [2], 6.31 µM in assay [3], 4.54 µM in the assay on T47D [6] and 6.5 µM in [8]. Besides, the outcome in the assay on T47D [4] and in the assay on T47D [9] was Active. Also, the result with T47D [5] was inactive. Further, in the assay with T47D [7], the inhibition result was “Dose-dependent effect”. The viability at 20 µM with PC-3 [11] was found to be 93%. For the same compound, the inhibition entry in the assay on T47D [12] was “Active”.
Turning to `CCCc1cc(=O)oc2c(C(=O)CC(C)C)c(O)c(CC=C(C)C)c(O)c12`, the result in the assay with T47D [1], in the assay with T47D [4] and in the assay on T47D [9] was Active. For the same compound, the IC50 was determined as 2.27 µM in the assay on PC-3 [2], 2.2 µM in assay [3], 1.32 µM with T47D [6] and 1.28 µM in [8]. For the same compound, the outcome with T47D [5] was inactive. In the assay on T47D [7], the inhibition result was “Dose-dependent effect”. Also, the inhibition result with T47D [12] was “inactive”.
As to `CCCC[C@H](OC)c1cc(=O)oc2c(CC(=O)[C@@H](C)CC)c(OC)c(CC=C(C)C)c(OC)c12`, the IC50 is greater than 20 µM in the assay with PC-3 [2], 5.91 µM in assay [3], 4.67 µM with T47D [6] and 15.7 µM in [8].
As to `CCCc1cc(=O)oc2c(CC=C(C)C)c(O)c(C(=O)[C@H](C)CC)c(O)c12`, the outcome in the assay with T47D [1], in the assay with T47D [4] and in the assay on T47D [9] was Active. Besides, the IC50 in the assay on PC-3 [2] amounted to 10.5 µM; in [3] it was 9.96 µM; in the assay on T47D [6], 5.52 µM; in [8], 8.21 µM. In addition, the outcome with T47D [5] was inactive. This compound returned an Activity with T47D [13] of 1 µM.
As to `CC[C@H](C)C(=O)c1c(O)c(CC=C(C)C)c2oc(=O)cc(-c3ccccc3)c2c1O`, the IC50 in the assay with PC-3 [2] was found to be 3.82 µM; in [3], 4.63 µM; in the assay with T47D [6], 2.88 µM; in [8], 4.82 µM.
Consider `CCCC[C@H](OC(C)=O)c1cc(=O)oc2c(C(=O)[C@@H](C)CC)c(OC(C)=O)c(CC=C(C)C)c(OC(C)=O)c12`, for which the figures for the Activity result with T47D [1] and with T47D [10] were “Non-toxic” and 82%, respectively. For the same compound, the IC50 with PC-3 [2] was 1.17 µM; in assay [3] it was 0.83 µM; with T47D [6], 0.73 µM; in assay [8] it was 1.06 µM. Moreover, the outcome in the assay with T47D [4] and in the assay with T47D [9] was Active. Further, the outcome in the assay on T47D [5] was inactive. In addition, in the assay on PC-3 [11], the viability at 20 µM is 65%.
`CCCC[C@H](O)c1cc(=O)oc2c(C(=O)[C@@H](C)CC)c(O)c(CC=C(C)C)c(O)c12`: the result with T47D [1], in the assay on T47D [4] and in the assay on T47D [9] was Active. For the same compound, the IC50 in the assay with PC-3 [2] came to 2.09 µM; in [3], 2.23 µM; with T47D [6] it was 1.36 µM; in assay [8] it was 2.3 µM. Moreover, the result in the assay with T47D [5] was inactive. The inhibition entry in the assay with T47D [7] is “Dose-dependent effect”. Also, the inhibition entry in the assay with T47D [12] was “inactive”.
`CCCCCc1cc(=O)oc2c(CC=C(C)C)c(O)c(C(=O)[C@H](C)CC)c(O)c12` [MAMMEA C/AB]: the IC50 with PC-3 [2] was found to be 4.18 µM; in assay [3] it was 5.7 µM; in the assay with T47D [6], 3.57 µM; in assay [8], 5.31 µM.
On to `CCCCCc1cc(=O)oc2c(C(=O)[C@@H](C)CC)c(O)c(CC=C(C)C)c(O)c12`, for which the half-inhibitory concentration (IC50) in the assay on PC-3 [2] worked out at 2.19 µM; in assay [3] it was 3.73 µM; with T47D [6], 1.56 µM; in [8] it was 3.4 µM.
Take `CCCCCc1cc(=O)oc2c(C(=O)CC(C)C)c(O)c(CC=C(C)C)c(O)c12`: the outcome in the assay on T47D [1], with T47D [4] and in the assay with T47D [9] was Active. For the same compound, the IC50 with PC-3 [2] is 1.88 µM; in assay [3], 2.76 µM; in the assay on T47D [6], 1.36 µM; in assay [8] it was 2.71 µM. The outcome with T47D [5] was inactive. In addition, the inhibition result in the assay on T47D [7] was “Dose-dependent effect”.
For `CCCC[C@H](O)c1cc(=O)oc2c(CC(=O)[C@@H](C)CC)c(OC)c(CC=C(C)C)c(OC)c12`, the IC50 in the assay on PC-3 [2] was 10.6 µM; in [3], 7.42 µM; in the assay on T47D [6], 6.18 µM; in assay [8], 11.3 µM.
For `CCCC[C@H](OC)c1cc(=O)oc2c(C(=O)[C@@H](C)CC)c(OC)c(CC=C(C)C)c(OC)c12`, in that order: greater than 20 µM, 13.2 µM, 6.95 µM and 18.4 µM.
For `CCCc1cc(=O)oc2c(CC=C(C)C)c(O)c(C(=O)CC(C)C)c(O)c12`, in that order: 7.03 µM, 9.4 µM, 3.62 µM and 9.56 µM.
In the case of `CCCC[C@H](O)c1cc(=O)oc2c(C(=O)CC(C)C)c(O)c(CC=C(C)C)c(O)c12`, the IC50 in the assay on PC-3 [2] worked out at 1.14 µM; in [3], 1.72 µM; in the assay with T47D [6], 0.91 µM; in [8], 1.81 µM.
Regarding `CC(C)=CCc1c(O)c(C(=O)CC(C)C)c2oc(=O)cc(-c3ccccc3)c2c1O` [ISOMAMMEISIN], the result in the assay on T47D [1], with T47D [4] and with T47D [9] was Active. For the same compound, the IC50 came out at 2.18 µM in the assay with PC-3 [2], 3.23 µM in assay [3], 1.57 µM with T47D [6] and 3.73 µM in assay [8]. Also, in the assay with T47D [5], the result was inactive. In the assay on T47D [7], the inhibition entry is “Dose-dependent effect”.
For `CC[C@H](C)C(=O)c1c(O)c(CC=C(C)C)c(O)c2c(-c3ccccc3)cc(=O)oc12`, the IC50 came to 5.26 µM with PC-3 [2], 6.76 µM in [3], 4.01 µM in the assay with T47D [6] and 5.96 µM in [8].
For `CCCc1cc(=O)oc2c(C(=O)[C@@H](C)CC)c(O)c(CC=C(C)C)c(O)c12`, in that order: 6.05 µM, 5.04 µM, 3.22 µM and 3.25 µM.
For `CCCC[C@H](OC(C)=O)c1cc(=O)oc2c(C(=O)[C@@H](C)CC)c(OC(C)=O)c(CC=C(C)C)c(O)c12` the same measures were 6.41 µM, 5.11 µM, 4.72 µM and 5.47 µM.
For `CCCC[C@H](OC(C)=O)c1cc(=O)oc2c(C(=O)[C@@H](C)CC)c(O)c(CC=C(C)C)c(OC(C)=O)c12`, in that order: 1.16 µM, 2.06 µM, 0.97 µM and 1.68 µM.
For the compound `CCCCCc1cc(=O)oc2c(CC=C(C)C)c(O)c(C(=O)CC(C)C)c(O)c12`, the IC50 was determined as 3.36 µM in the assay on PC-3 [2], 4.19 µM in [3], 3.13 µM in the assay with T47D [6] and 4.12 µM in assay [8].
For `CC(C)=CCc1c(O)c(C(=O)CC(C)C)c(O)c2c(-c3ccccc3)cc(=O)oc12` [MAMMEISIN], in that order: 5.31 µM, 4.44 µM, 4.28 µM and 3.71 µM.
